# Measured values published in ChEMBL document CHEMBL4052826, “Design and Synthesis of Novel Reactive Oxygen Species Inducers for the Treatment of Pancreatic Ductal Adenocarcinoma” (J Med Chem, 2018).
# The source made the active and inactive calls. The rule behind the calls is not given here.
# How the values were obtained:
# [1] = Induction of compound colloidal behavior
# [2] = system: MIA PaCa-2; assay: Induction of unfolded protein response in human MIAPaCa2 cells assessed as upregulation of HSPA5 gene expression after 4 hrs by Bru-seq analysis; type: functional, cell-based
# Outline: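 Nascent RNA sequencing (Bru-seq): 4×10^6 MIA PaCa-2 cells seeded in 10 cm dishes, treated next day for 4 h with drug or DMSO. Bromouridine (2 mM final) added for the last 30 min. Total RNA taken in TRIZOL; labeled RNA immunocaptured, converted to cDNA libraries and deep sequenced. Signal compared with DMSO-treated cells.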
# [3] = system: MIA PaCa-2; assay: Antitumor activity against human MIAPaCa2 cells xenografted in NOD/SCID mouse assessed as tumor volume at 5 mg/kg, ip administered 5 times a week for 48 days (reference value: 1503 +/- 189 mm'3); type: functional
# Outline: (§1)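 MIA PaCa-2 subcutaneous xenografts in NOD/SCID mice, randomized at 75 mm3. Test agent was given at 5 mg/kg five times a week. Gemcitabine was given at 15 mg/kg either once weekly for 48 days or twice weekly for 15 days. Groups were n=3–4. Tumor volume was measured by caliper, given as mean ± SEM, and compared by unpaired t test.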
# [4] = Cytotoxicity against HPDEC assessed as decrease in cell proliferation after 72 hrs by MTT assay; type: cell-based; conditions: Homo sapiens
# Outline: (§2)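 MTT assay. Cells (3000–8000/well) attached overnight in RPMI1640 with 10% FBS; the GR line was kept with 200 nM gemcitabine. Serial dilutions (30 nM–10 μM for most lines) were applied for 72 h. MTT was added at a final 300 μg/mL for 3 h at 37°C, formazan was dissolved in DMSO and A570 read. Inhibition = (1 − OD treated/OD control) × 100. IC50 given as mean ± SD, three independent experiments.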
# [5] = system: MIA PaCa-2; assay: Downregulation of Sp1 gene expression in human MIAPaCa2 cells at IC50 to 5 times IC50 after 4 hrs by Bru-seq analysis; type: functional, cell-based
# [6] = system: Mus musculus; assay: Induction of reactive oxygen species generation in tumor of NOD/SCID mouse xenografted with MIAPaCa2 cells assessed as upregulation of HO-1 expression at 5 mg/kg, ip administered 5 times a week until day 44 by Western blot method; type: functional, organism-based
# [7] = system: PANC-1; assay: Cytotoxicity against human PANC1 cells assessed as decrease in cell proliferation after 72 hrs by MTT assay; type: functional, cell-based; conditions: PANC-1, 72 h; outline: as §2
# [8] = system: MIA PaCa-2; assay: Antitumor activity against human MIAPaCa2 cells xenografted in NOD/SCID mouse assessed as tumor volume at 5 mg/kg, ip administered 5 times a week until day 44 (reference value: 1291 +/- 168 mm'3); type: functional
# [9] = system: MIA PaCa-2; assay: Antitumor activity against human MIAPaCa2 cells xenografted in NOD/SCID mouse assessed as tumor volume at 5 mg/kg, ip administered 5 times a week co-administered with gemcitabine at 15 mg/kg administered once a week for 48 days (reference value: 1503 +/- 189 mm'3); type: functional; outline: as §1
# [10] = system: MIA PaCa-2; assay: Induction of unfolded protein response in human MIAPaCa2 cells assessed as upregulation of DDIT3 gene expression after 4 hrs by Bru-seq analysis; type: functional, cell-based
# [11] = system: Mus musculus; assay: Toxicity in NOD/SCID mouse xenografted with human MIAPaCa2 cells assessed as microscopic changes in pancreas at 5 mg/kg, ip administered 5 times a week until day 44 by hematoxylin and eosin staining-based inverted microscopic method; type: organism-based; conditions: in vivo
# Outline: (§3)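 Necropsy after the 44-day ip course in MIA PaCa-2 xenograft-bearing NOD/SCID mice: heart, kidney, liver, lung, spleen and pancreas fixed in 10% neutral buffered formalin, paraffin-embedded, sectioned and stained with hematoxylin and eosin. Sections examined by inverted microscope at 20X, compared with vehicle-treated animals.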
# [12] = system: MIA PaCa-2; assay: Downregulation of COX-3 expression in human MIAPaCa2 cells at 2 uM after 4 to 24 hrs by Western blot method; type: functional, cell-based
# Outline: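 Immunoblotting. Cells (4×10^5) in 60 mm dishes were treated, lysed 30 min at 4°C and quantified by BCA. 40 μg protein was run on SDS-PAGE and transferred to PVDF. Primary antibodies (1:1000) incubated overnight at 4°C, then Dylight 800 secondary, with fluorescent scanning. Bands were normalized to GAPDH or actin loading controls. Mean ± SD, three independent experiments, Student's t-test.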
# [13] = system: Mus musculus; assay: Toxicity in NOD/SCID mouse xenografted with human MIAPaCa2 cells assessed as microscopic changes in spleen at 5 mg/kg, ip administered 5 times a week until day 44 by hematoxylin and eosin staining-based inverted microscopic method; type: organism-based; conditions: in vivo; outline: as §3
# [14] = system: MIA PaCa-2; assay: Downregulation of Sp4 gene expression in human MIAPaCa2 cells at IC50 to 5 times IC50 after 4 hrs by Bru-seq analysis; type: functional, cell-based
smiles,measurement,setting,value
O=C1C(Nc2ccc(-c3ccccc3)cc2)=CC(=O)c2ncncc21,Activity,[1],Active
same,Activity,[2],Dose-dependent effect
same,Activity,[3],248 mm3
same,IC50,[4],2.7 µM
same,Activity,[5],inactive
same,Activity,[6],Active
same,IC50,[7],0.4 µM
same,Activity,[8],308 mm3
same,Activity,[9],163 mm3
same,Activity,[10],Dose-dependent effect
same,Activity,[11],Non-Toxic
same,Activity,[12],Active
same,Activity,[13],Non-Toxic
same,Activity,[14],inactive
